Here are results for 23 compounds from ChEMBL document CHEMBL3414514, “Synthesis and pharmacological evaluation of novel bisindole derivatives bearing oximes moiety: identification of novel proapoptotic agents” (Eur J Med Chem, 2015).

Experiment [1] concerns MGC-803. The experiment can be described thus: Cytotoxicity against human MGC803 cells after 2 days by MTT assay. The class given is functional, cell-based. Conditions: MGC-803, 48 h. The procedure, abridged: (§1)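 Cells grown in medium with 10% heat-inactivated FBS at 37 C under 5% CO2. Compounds dissolved in medium with 1% DMSO; controls received 1% DMSO. After 2 days, MTT (10 mg/mL) added for 4 h, formazan dissolved in DMSO and absorbance read at 570/630 nm. Survival taken relative to negative control; IC50 by Bliss method (n = 5), at least three independent experiments.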
In general terms: Tetrazolium assays rely on reduction of a dye to a coloured formazan, in cell work by metabolically active cells.

Experiment [2] can be described thus: Cytotoxicity against human SKOV3 cells after 2 days by MTT assay. Type of experiment: functional, cell-based. Conditions: SK-OV-3, 48 h. The essentials:
as §1

Experiment [3] has as its system HepG2. The experiment can be described thus: Cytotoxicity against human HepG2 cells after 2 days by MTT assay. Type of experiment: functional, cell-based. The note with it: HepG2, 48 h. The essentials:
as §1

Experiment [4] in a line: Cytotoxicity against human SPCA2 cells after 2 days by MTT assay. The class given is functional, cell-based. Conditions: SPCA2, 48 h. The essentials:
as §1

In experiment [5] the test system is A549. The experiment can be described thus: Cytotoxicity against human A549 cells after 2 days by MTT assay. The class given is functional, cell-based. Conditions: A549, 48 h. The essentials:
as §1

Experiment [6] is described as follows: Cytotoxicity against human T24 cells after 2 days by MTT assay. The class given is functional, cell-based. The note with it: T-24, 48 h. The procedure, abridged:
as §1

The test system of experiment [7] is HUVEC. The experiment can be described thus: Cytotoxicity against human HUVEC cells after 2 days by MTT assay. The class given is cell-based. The note with it: 48 h. The procedure, abridged: as §1
Experiment [8] has as its system NCI-H460. The experiment can be described thus: Cytotoxicity against human NCI-H460 cells after 2 days by MTT assay. The class given is functional, cell-based. Conditions: NCI-H460, 48 h. The essentials:
as §1

One may read the IC50 as the point on the concentration scale where inhibition reaches its midpoint. The low end stands for greater potency in that assay, the high end for weaker potency in that assay. Turning to `Fc1ccc2c(c1)N=C(c1c[nH]c3cc(F)ccc13)/C2=N/OCc1ccccc1`, the concentration for half-maximal inhibition (IC50) was determined as 21.9 µM in experiment [1]; 15.6 µM in experiment [2]; 24.1 µM in experiment [3]; 20.2 µM in experiment [4]; 15.7 µM in experiment [5]; 13.3 µM in experiment [6]. The values for the 50% inhibitory concentration (IC50) in experiment [7] and in experiment [8] were greater than 100 µM and 19.4 µM, respectively.
For `Cc1cccc2c1N=C(c1c[nH]c3c(C)cccc13)/C2=N/OCc1cccc(Cl)c1`, the IC50 came out at 26.4 µM in experiment [1]; 26.5 µM in experiment [2]; 22.8 µM in experiment [3]; 18.2 µM in experiment [4]; 31.9 µM in experiment [5]; 17.6 µM in experiment [6]. The IC50 is greater than 100 µM in experiment [7] and 23.1 µM in experiment [8].
As to `O/N=C1/C(c2c[nH]c3ccccc23)=Nc2ccccc21`, the IC50 in experiment [1] was determined as 20.6 µM; in experiment [2], 15.9 µM; in experiment [3], 20.4 µM; in experiment [4] it was 20.4 µM; in experiment [5], 21.8 µM; in experiment [6], 27.4 µM. In addition, the IC50 is greater than 100 µM in experiment [7] and 22.5 µM in experiment [8].
In the case of `FC(F)(F)c1ccc(CO/N=C2/C(c3c[nH]c4ccc(Br)cc34)=Nc3ccc(Br)cc32)cc1`, the IC50 in experiment [1] was 11.1 µM; in experiment [2], 10.2 µM; in experiment [3], 11.1 µM; in experiment [4], 12.4 µM; in experiment [5], 8.45 µM; in experiment [6] it was 9.88 µM. The IC50 in experiment [7] was greater than 100 µM; in experiment [8], 11.2 µM.
As for `Nc1ccc2c(c1)/C(=N\O)C(c1c[nH]c3ccc(N)cc13)=N2`, the IC50 in experiment [1] stood at 13.2 µM; in experiment [2] it was 17.5 µM; in experiment [3] it was 18.5 µM; in experiment [4], 16.7 µM; in experiment [5] it was 14.8 µM; in experiment [6], 9.38 µM. In addition, the IC50 was greater than 100 µM in experiment [7] and 20.2 µM in experiment [8].
In the case of `Fc1ccc(CO/N=C2/C(c3c[nH]c4ccccc34)=Nc3ccccc32)cc1`, the IC50 worked out at 33 µM in experiment [1]; 29 µM in experiment [2]; 35.5 µM in experiment [3]; 25.9 µM in experiment [4]; 27 µM in experiment [5]; 23.1 µM in experiment [6]. For the same compound, the IC50 in experiment [7] is greater than 100 µM; in experiment [8] it was 20.7 µM.
As to `Cc1ccc(CO/N=C2/C(c3c[nH]c4ccc(F)cc34)=Nc3ccc(F)cc32)cc1`, the 50% inhibitory concentration (IC50) in experiment [1] was 20.8 µM; in experiment [2] it was 11.3 µM; in experiment [3] it was 19.6 µM; in experiment [4] it was 11 µM; in experiment [5] it was 13.6 µM; in experiment [6], 20 µM. The values for the half-maximal inhibitory concentration (IC50) in experiment [7] and in experiment [8] were greater than 100 µM and 12 µM, respectively.
With `Cc1cccc2c1N=C(c1c[nH]c3c(C)cccc13)/C2=N/OCc1cccc(F)c1`, the half-inhibitory concentration (IC50) turned out to be 31.9 µM in experiment [1]; 17.3 µM in experiment [2]; 34.1 µM in experiment [3]; 20.4 µM in experiment [4]; 23.3 µM in experiment [5]; 21.2 µM in experiment [6]. Also, the IC50 was greater than 100 µM in experiment [7] and 16.8 µM in experiment [8].
With `N#Cc1cccc2c1/C(=N\O)C(c1c[nH]c3cccc(C#N)c13)=N2`, the IC50 is 35.4 µM in experiment [1]; 30.6 µM in experiment [2]; 40.5 µM in experiment [3]; 30.9 µM in experiment [4]; 33.6 µM in experiment [5]; 19.4 µM in experiment [6]. Moreover, the 50% inhibitory concentration (IC50) in experiment [7] was greater than 100 µM; in experiment [8], 18.8 µM.
On to `N#Cc1ccc2c(c1)/C(=N\OCc1ccccc1)C(c1c[nH]c3ccc(C#N)cc13)=N2`, for which the IC50 in experiment [1] was 15.5 µM; in experiment [2] it was 16.6 µM; in experiment [3], 25.1 µM; in experiment [4], 19.3 µM; in experiment [5], 14.2 µM; in experiment [6], 18.6 µM. For the same compound, the 50% inhibitory concentration (IC50) in experiment [7] is greater than 100 µM; in experiment [8], 14.5 µM.
Turning to `Cc1cccc2c1N=C(c1c[nH]c3c(C)cccc13)/C2=N/O`, the IC50 in experiment [1] is 16.9 µM; in experiment [2], 48 µM; in experiment [3], 15.6 µM; in experiment [4], 24.3 µM; in experiment [5] it was 17.5 µM; in experiment [6], 23.5 µM. Besides, the IC50 is greater than 100 µM in experiment [7] and 31.4 µM in experiment [8].
Turning to `CCCCO/N=C1/C(c2c[nH]c3ccccc23)=Nc2ccccc21`, the IC50 in experiment [1] is 23.3 µM; in experiment [2], 46 µM; in experiment [3], 33.6 µM; in experiment [4] it was 29.2 µM; in experiment [5], 37 µM; in experiment [6], 35.2 µM. The figures for the IC50 in experiment [7] and in experiment [8] were greater than 100 µM and 42.2 µM, respectively.
Regarding `CC(=O)Nc1ccc2c(c1)/C(=N\O)C(c1c[nH]c3ccc(NC(C)=O)cc13)=N2`, the half-maximal inhibitory concentration (IC50) in experiment [1] stood at 17.9 µM; in experiment [2], 21.2 µM; in experiment [3] it was 28.2 µM; in experiment [4] it was 27.8 µM; in experiment [5], 21.9 µM; in experiment [6], 16.8 µM. Besides, the IC50 was greater than 100 µM in experiment [7] and 30.2 µM in experiment [8].
Regarding `Fc1ccc(CO/N=C2/C(c3c[nH]c4ccccc34)=Nc3ccccc32)c(Cl)c1`, the half-maximal inhibitory concentration (IC50) in experiment [1] was 18.5 µM; in experiment [2] it was 37.6 µM; in experiment [3] it was 25.4 µM; in experiment [4], 19.5 µM; in experiment [5], 21.4 µM; in experiment [6], 20 µM. For the same compound, the values for the IC50 in experiment [7] and in experiment [8] were greater than 100 µM and 21.9 µM, respectively.
`COC(=O)c1ccc2c(c1)/C(=N\O)C(c1c[nH]c3ccc(C(=O)OC)cc13)=N2`: the IC50 in experiment [1] is 22.4 µM; in experiment [2], 15.6 µM; in experiment [3] it was 15.3 µM; in experiment [4], 14.9 µM; in experiment [5], 20.5 µM; in experiment [6], 11.5 µM. For the same compound, the IC50 in experiment [7] was greater than 100 µM; in experiment [8], 14 µM.
For the compound `Cc1ccc(CO/N=C2/C(c3c[nH]c4ccccc34)=Nc3ccccc32)cc1`, the 50% inhibitory concentration (IC50) in experiment [1] turned out to be 22.8 µM; in experiment [2], 32.4 µM; in experiment [3], 19.1 µM; in experiment [4], 25.4 µM; in experiment [5], 22.4 µM; in experiment [6], 23.5 µM. The values for the 50% inhibitory concentration (IC50) in experiment [7] and in experiment [8] were greater than 100 µM and 29.8 µM, respectively.
`COc1ccc2c(c1)/C(=N\OCc1ccc(F)cc1Cl)C(c1c[nH]c3ccc(OC)cc13)=N2`: the IC50 was found to be 16.1 µM in experiment [1]; 12.2 µM in experiment [2]; 24.1 µM in experiment [3]; 11.1 µM in experiment [4]; 19.1 µM in experiment [5]; 12.4 µM in experiment [6]. The IC50 in experiment [7] was greater than 100 µM; in experiment [8], 13 µM.
Consider `C=CCO/N=C1/C(c2c[nH]c3ccccc23)=Nc2ccccc21`, for which the IC50 in experiment [1] turned out to be 24.3 µM; in experiment [2], 26.7 µM; in experiment [3], 31.3 µM; in experiment [4], 26.9 µM; in experiment [5], 30.9 µM; in experiment [6], 32.1 µM. Also, the 50% inhibitory concentration (IC50) in experiment [7] is greater than 100 µM; in experiment [8], 24.5 µM.
Turning to `O=[N+]([O-])c1ccc2c(c1)/C(=N\O)C(c1c[nH]c3ccc([N+](=O)[O-])cc13)=N2`, the IC50 in experiment [1] was 10.8 µM; in experiment [2] it was 10.7 µM; in experiment [3], 8.25 µM; in experiment [4] it was 11.2 µM; in experiment [5], 10.4 µM; in experiment [6] it was 13.2 µM. In addition, the concentration for half-maximal inhibition (IC50) in experiment [7] was greater than 100 µM; in experiment [8] it was 11.5 µM.
As to `c1ccc(CO/N=C2/C(c3c[nH]c4ccccc34)=Nc3ccccc32)cc1`, the half-inhibitory concentration (IC50) in experiment [1] is 15.4 µM; in experiment [2] it was 16.9 µM; in experiment [3], 19.5 µM; in experiment [4], 21.4 µM; in experiment [5], 19.3 µM; in experiment [6] it was 12.2 µM. Also, the IC50 in experiment [7] is greater than 100 µM; in experiment [8], 22 µM.
`Clc1cccc(CO/N=C2/C(c3c[nH]c4ccc(Br)cc34)=Nc3ccc(Br)cc32)c1`: the concentration for half-maximal inhibition (IC50) came to 7.6 µM in experiment [1]; 14.1 µM in experiment [2]; 13.3 µM in experiment [3]; 13.5 µM in experiment [4]; 12.9 µM in experiment [5]; 9.34 µM in experiment [6]. For the same compound, the half-maximal inhibitory concentration (IC50) is greater than 100 µM in experiment [7] and 14.6 µM in experiment [8].
Consider `Fc1ccc2c(c1)/C(=N\OCc1ccccc1)C(c1c[nH]c3ccc(F)cc13)=N2`, for which the IC50 in experiment [1] turned out to be 21.3 µM; in experiment [2], 12.3 µM; in experiment [3], 17.3 µM; in experiment [4] it was 13.3 µM; in experiment [5], 10.5 µM; in experiment [6], 12.5 µM. For the same compound, the IC50 was greater than 100 µM in experiment [7] and 12 µM in experiment [8].
`Cc1ccc2c(c1)/C(=N\O)C(c1c[nH]c3ccc(C)cc13)=N2`: the IC50 amounted to 9.47 µM in experiment [1]; 11.1 µM in experiment [2]; 10.7 µM in experiment [3]; 19.6 µM in experiment [4]; 11.2 µM in experiment [5]; 8.78 µM in experiment [6]. The results for the IC50 in experiment [7] and in experiment [8] were greater than 100 µM and 18.3 µM, respectively.
